CHRM4 PAM: human M4 muscarinic receptor positive allosteric modulators, primary screen, CHO-K1 cells, Fluo-8 calcium fluorescence; Muscarinic acetylcholine receptor M4 (Homo sapiens), P08173; CHO-K1 hM4/Gqi5, ACh EC20; 0% = ACh EC20, 100% = maximal ACh; activation, % at 3 µM; hit rate 0.4% among 360,000; AID 624126, 2012;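 active = activation above its plate's cutoff, the mean activation of sample wells plus 3 SD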
CHRM5 antagonist: human M5 muscarinic receptor antagonists, primary screen, CHO cells, Fluo-8 calcium fluorescence | CHO-hM5 cells, ACh EC80 | inhibition, % at 3 µM | hit rate 0.59% among 360,000;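 active = inhibition above a per-plate cutoff, the mean of that plate's test compounds plus 3 SD, cut at about 27% in these data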
Target sequence (P08912 whole entry, looked up): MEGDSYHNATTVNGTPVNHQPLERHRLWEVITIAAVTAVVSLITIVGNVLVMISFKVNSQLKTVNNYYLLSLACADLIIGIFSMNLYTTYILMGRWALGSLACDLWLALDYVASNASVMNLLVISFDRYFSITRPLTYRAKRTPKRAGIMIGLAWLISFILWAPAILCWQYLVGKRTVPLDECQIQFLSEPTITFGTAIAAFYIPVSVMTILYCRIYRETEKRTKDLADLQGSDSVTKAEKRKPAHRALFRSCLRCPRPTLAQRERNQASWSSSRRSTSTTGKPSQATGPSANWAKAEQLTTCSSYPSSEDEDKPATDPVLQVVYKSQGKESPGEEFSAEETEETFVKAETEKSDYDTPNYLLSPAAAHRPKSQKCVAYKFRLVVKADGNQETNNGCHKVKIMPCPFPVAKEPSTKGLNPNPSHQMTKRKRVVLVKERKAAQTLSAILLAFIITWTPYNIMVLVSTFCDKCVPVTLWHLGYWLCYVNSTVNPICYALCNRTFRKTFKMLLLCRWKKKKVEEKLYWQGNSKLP
CHRM4 agonist: human M4 muscarinic receptor agonists, primary screen, CHO-K1 cells, Fluo-8 calcium fluorescence; hit rate 0.14% among 360,000; AID 624127, 2012; CHO-K1 hM4/Gqi5; vehicle 0%, full acetylcholine response 100%; activation, % at 3 µM;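 active = activation above the run mean over all test wells plus 3 SD, cut at about 32% in these data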;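 also: peak over basal fluorescence ratio per well then scaled between controls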
M5 PAM: human M5 muscarinic receptor positive allosteric modulators, primary screen, CHO-K1 cells, Fluo-8 calcium fluorescence; hit rate 0.3% among 360,000; activation, % at 3 µM; Muscarinic acetylcholine receptor M5 (Homo sapiens), P08912; CHO-K1 hM5, ACh EC20 PAM; 0% = ACh EC20, 100% = ACh EC100;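 active = activation above the run cutoff, the mean activation of all test compounds plus 3 SD, cut at about 18% in these data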
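system = human M5 receptor in CHO-K1 cells | reagent = EC20 acetylcholine as agonist stimulus | compound dosing = single-point, 3 µM nominal | incubation = Fluo-8 loading 80 min at 37 °C plus 30 min room temperature | detection = Fluo-8 calcium dye fluorescence, kinetic read | benchmarks = low control EC20 acetylcholine (0%), high control EC100 acetylcholine (100%)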
M4 antag: human M4 muscarinic receptor antagonists, primary screen, CHO cells, Fluo-8 calcium fluorescence | CHO-hM4 cells, ACh EC80 | hit rate 0.73% among 360,000 | inhibition, % at 3 µM | Muscarinic acetylcholine receptor M4 (Homo sapiens), P08173;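 active = inhibition above its plate's cutoff, the mean inhibition of sample wells plus 3 SD, cut at about 27% in these data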
M5 ag: human M5 muscarinic receptor agonists, primary screen, CHO-K1 cells, Fluo-8 calcium fluorescence; activation, % at 3 µM; hit rate 0.19% among 360,000; AID 624037, 2012; CHO-K1 hM5 cells; 0% DMSO wells, 100% maximal acetylcholine response;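 active = activation above the run's mean over test compounds plus 3 SD, cut at about 23% in these data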;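 also: signal is peak over basal fluorescence ratio across the kinetic read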
Of the large screens only hits and unclear results are named; the others gave an inactive call. Sampled rows, rich in hits. Any-hit rate of the full collection: about 1.8%.

CCOc1nc(-c2ccccc2)ccc1-c1noc(COC)n1	M5 PAM 18.2
C[N+](C)(C)C/C=C1/COCO1	CHRM5 antagonist 92, CHRM4 agonist 42, M5 ag 100
COc1cc(OC)cc(-c2c(Sc3ccccc3)c3cc(-c4ccc(OC)c(F)c4)ccc3n2C)c1	none
COc1ccc(NC(=O)C2CCN(S(=O)(=O)c3ccc(N4CCCC4=O)cc3)CC2)c(OC)c1	none
Cc1cc(C)c(C#N)c(SCc2nnc(-c3ccccc3[N+](=O)[O-])o2)n1	CHRM5 antagonist 47
Cn1c(=O)c(NCCc2ccccc2)c2c3c(cccc31)C(=O)c1ccccc1-2	CHRM5 antagonist 74, CHRM4 agonist 151, M4 antag 76, M5 ag 93
Cc1[nH]c2ccccc2c1CCNS(=O)(=O)c1ccc(S(N)(=O)=O)cc1	CHRM4 PAM 16
COc1ccccc1N1CCN(C(=O)c2cccc(S(=O)(=O)NCc3cccnc3)c2)CC1	none
Cc1ccc(S(=O)(=O)N2CCCCC2)cc1NC(=O)CSc1nc(N)cc(=O)[nH]1	none
Cc1cccc(N(Cc2ccccc2)C(=O)c2ccccc2S(C)(=O)=O)c1	none
CC(C)(C)NC(=O)C(c1cccs1)N(Cc1ccc(F)cc1)C(=O)c1csnn1 (stereo unspecified)	CHRM5 antagonist 37.2
CCc1noc(C)c1C(=O)N(CC)CC(=O)Nc1cc(Cl)ccc1C	none
O=C(Nc1ccc(F)cc1)Nc1ccc(N2CCCC2)c(S(=O)(=O)Nc2ccccc2Cl)c1	CHRM5 antagonist 28.7
O=C(NNS(=O)(=O)c1ccc2ccccc2c1)C1CCN(Cc2ccccc2)CC1	CHRM5 antagonist 46.4, M4 antag 41.5
CCCCc1cc(O)c(CCCC)c(O)c1	CHRM5 antagonist 33, CHRM4 agonist 106, M4 antag 52, M5 ag 64
Cc1ccccc1Cc1c(C)nc2nc(SCC(=O)NCCCN3CCCC3)nn2c1C	none
O=C(CSc1nn(-c2ccccc2)c(=S)s1)Nn1cnnc1	none
CCN(CC)CCC(=O)N1c2ccccc2Sc2ccc(Cl)cc21	CHRM5 antagonist 99, M4 antag 98
CC1C(=O)N(Cc2cn(CCC3OCCCO3)nn2)CCS(=O)(=O)N1Cc1ccc(-c2ccc(Cl)c(Cl)c2)cc1 (stereo unspecified)	CHRM5 antagonist 36, M4 antag 40
COc1ccc(C)cc1Nc1n[n+](-c2ccccc2)c(-c2cc(OC)c(OC)cc2Br)s1	none
Cc1[nH]c(SCC(=O)c2c(N)n(C)c(=O)n(C)c2=O)nc1Cc1ccccc1	none
COc1ccc(CN(C)Cc2c(O)ccc3cc(Br)ccc23)cc1OC	M5 PAM 23.4
CC(C)C(OC(=O)CN1C(=O)c2ccccc2C1=O)C(=O)NC1CCCCC1 (stereo unspecified)	none
CC(C)OC(=O)c1cc(C(=O)c2cc(F)ccc2O)coc1=N	none
Cc1ccc2nc(N(CCCN(C)C)C(=O)COc3ccc(Cl)cc3)sc2c1	CHRM4 agonist 37.9
CS(=O)(=O)N(Cc1ccc(C(=O)NN=C2CCCC2)cc1)c1ccccc1	none
CC1=NNC(=O)/C1=C\c1cn(-c2ccccc2)nc1-c1ccccc1	CHRM5 antagonist 32, M4 antag 39, M5 ag 28
O=C(NCCCn1ccnc1)c1cc2ccccc2o1	none
Cc1nn(CC(=O)NCCCc2ccccc2)c(=O)c2cccn12	none
Oc1ccc(-c2[nH]ncc2-c2cnn(-c3ccccc3)c2)c(O)c1	none
CCn1cc([N+](=O)[O-])c(C(=O)N2N=C(c3ccc4ccccc4c3)CC2c2ccccc2O)n1 (stereo unspecified)	none
COc1ccc(C2C(C(=O)O)CCC(=O)N2c2ccc(OC)cc2)cc1 (stereo unspecified)	none
CCOC(=O)C1(C)CCCN1C(=O)c1cncc(Br)c1 (stereo unspecified)	none
CC(Sc1nnc(C2CC2)n1Cc1ccccc1)C(=O)N1CCNC1=O (stereo unspecified)	none
O=C(C[C@@H]1C/C=C/CC[C@@H](Cc2ccc(F)cc2)C(=O)O[C@@H](c2ccccc2)CNC1=O)NCCO	CHRM5 antagonist 31
COc1ccc(/C=N/N=C2/NC(=O)C(c3ccccc3)S2)c(OC)c1 (stereo unspecified)	M5 PAM 18
O=C(c1cccc(N2C(=O)C3C4C=CC(C4)C3C2=O)c1)N1CCN(c2ccccc2F)CC1 (stereo unspecified)	none
COCCNC(=O)CN(C(=O)c1ccc(N2CCCC2)nc1)c1ccc(F)c(Cl)c1	M5 PAM 22
Cc1noc(C)c1COc1ccc(C(=O)NCCc2ccccn2)cc1	CHRM4 PAM 29
CC(C)C[C@H](N)c1nnc(S(=O)(=O)Cc2ccc(F)cc2)o1	M4 antag 28
O=C(c1ccccc1)C1CCN(C(=O)C2CCC(=O)N(Cc3ccccc3F)C2)CC1 (stereo unspecified)	none
COCCn1c(=NC(=O)/C=C/c2cccs2)sc2cc(NC(C)=O)ccc21	CHRM4 PAM 21
Cc1nc2ccccc2n1S(=O)(=O)c1cc(C(=O)O)ccc1Cl	none
COc1ccc(Oc2c(C)oc3c(CN(C)C)c(O)ccc3c2=O)cc1	M4 antag 44
CCOC(=O)C(C(=O)Nc1ccc(C)cc1)C1CCCCC1 (stereo unspecified)	CHRM4 PAM 45
CCCCC[C@@H](C)N1C[C@H](COCc2ccccc2)Oc2cc(N3CC[C@H](O)C3)ccc2S1(=O)=O	none
COC(C[C@@H](O)[C@H](C)[C@@H](O)COCc1ccccc1)OC	M4 antag 36.5
COc1ccc(S(=O)(=O)N2CCOC23CCN(S(=O)(=O)c2ccc(F)cc2)CC3)cc1	M4 antag 29
COc1ccc(S(=O)(=O)N2CCCOC2CNC(=O)C(=O)NCc2ccncc2)cc1 (stereo unspecified)	none
CCOc1ccccc1NC(=O)CN(c1ccc(OC)cc1)S(=O)(=O)c1c(C)[nH]c(=O)[nH]c1=O	none
CCOc1ccc(/C=C/[N+](=O)[O-])c2ccccc12	CHRM5 antagonist 86.1, M4 antag 39.7, M5 ag 54.1
Cc1cc2nc3c(=O)n(CCc4ccccc4)c(=O)[nH]c3nc2cc1N	M5 ag 32
COc1ccccc1OCCNC(=O)CNC(=O)c1ccc(C(C)(C)C)cc1	none
CC(C)(C)c1ccc(-n2nc(C#N)c(Cl)cc2=O)cc1	CHRM5 antagonist 33, M4 antag 54
NC(=O)c1cccc(-c2coc3c(C(=O)NCCc4ccccc4)cccc23)c1	none
Fc1ccc(-[n+]2nc(Nc3ccccc3)sc2-c2c3ccccc3cc3ccccc23)cc1	CHRM5 antagonist 39.0, M5 ag 35.9

Screening results as filed in PubChem BioAssay.
